The record followed here is ChEMBL document CHEMBL1130191 (J Med Chem, 1997).

Values after ≈ are worked out from the molar mass of the structure shown. A value given as a limit tells only on which side of the number the result lay.

In assay [1] the test system is B16. Briefly: Inhibition of murine B16 Melanoma cell proliferation. The format is functional, cell-based, Mus musculus. The method in brief:
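Clonogenic assay: B16 melanoma cells (EMEM with 10% FCS, 37 °C, 5% CO2) seeded 200 per dish, attached 20 h, exposed to increasing drug concentrations 24 h, washed, regrown 12 days; methanol-fixed, crystal violet-stained, colonies >50 cells counted. IC50 is concentration giving 50% cloning efficiency versus untreated.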

Assay [2] deals with Bacillus cereus. As to the kind of experiment: Antimicrobial activity against Bacillus cereus. The format is functional. The method in brief:
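B. cereus ATCC 14579 in Mueller-Hinton broth pH 7.4, compounds diluted in DMSO across 12 tubes spanning 100 to 0.05 μg/mL; growth read after 24 h at 27 °C; MIC taken as lowest inhibitory concentration. Disk diffusion screen also run: 6 mm paper disks carrying 300 μg drug in DMSO, 24 h at 27 °C.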

Assay [3] relates to P388. Briefly: Inhibition of P388 Leukemia cell proliferation. The format is functional, cell-based. The settings on record: Mus musculus. The method in brief: (§1)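 P388 murine leukemia cells exposed to a range of drug concentrations for 96 h at 37 °C; viability scored by neutral red staining; IC50 is the concentration giving 50% growth inhibition.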
Assay [4] deals with Protein kinase C alpha type (Homo sapiens, UniProt P17252). Briefly: Inhibition of Protein kinase C alpha. The method, boiled down:
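Recombinant PKC-α, partially purified; protamine sulfate substrate without phosphatidylserine or diacylglycerol; γ-33P incorporation measured by spotting aliquots on P81 paper. Compounds serially diluted 10-fold in DMSO/water 50:50. Two independent experiments; IC50 in μM.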

Assay [5] concerns DNA topoisomerase II (Bos taurus). Briefly: Inhibition of calf thymus Topoisomerase-2.
In assay [6] the test system is DNA topoisomerase I (Bos taurus). Briefly: Inhibition of calf thymus Topoisomerase-I.
In assay [7] the test system is P388. As to the kind of experiment: Inhibition of P388 murine leukemia cell proliferation. The format is functional, cell-based. The conditions noted are these: Mus musculus. The method in brief:
as §1

As usually defined, the IC50 is the concentration that inhibits the measured activity by half. A higher IC50 goes with weaker potency. For `CO[C@H]1[C@H](O)[C@@H](O)[C@H](n2c3c(Cl)cccc3c3c4c(c5c6cccc(Cl)c6[nH]c5c32)C(=O)N(C)C4=O)O[C@@H]1CO`, the half-inhibitory concentration (IC50) in assay [1] (Mus musculus, B16) was 0.61 µM; in assay [3], 0.6 µM; in assay [4] it was greater than 100 µM. In addition, the MIC in assay [2] (Bacillus cereus, read-out: MIC) was greater than 85 µM.
With `CC1OC(n2c3ccccc3c3c4c(c5c6ccccc6[nH]c5c32)C(=O)N(C)C4=O)C(O)C(O)C1O` (stereo in doubt; 13) [listing 1 of 2 here], the half-maximal inhibitory concentration (IC50) was found to be 4.75 µM in assay [1] (b16) and 82 µM in assay [4]. This molecule also registered an MIC in assay [2] of 103 µM (≈ 50 µg/mL).
On to `CC1OC(n2c3ccccc3c3c4c(c5c6ccccc6[nH]c5c32)C(=O)N(C)C4=O)C(O)C(O)C1O` (stereo in doubt; 13) [listing 2 of 2 here], for which the MIC in assay [5] and in assay [6] was greater than 20 µM each time.
Regarding `CC(=O)OCC1OC(n2c3ccccc3c3c4c(c5c6ccccc6[nH]c5c32)C(=O)N(C)C4=O)C(OC(C)=O)C(OC(C)=O)C1OC(C)=O` (stereo in doubt; 6) [listing 1 of 2 here], the MIC in assay [5] and in assay [6] was greater than 15 µM each time.
On to `CC(=O)OCC1OC(n2c3ccccc3c3c4c(c5c6ccccc6[nH]c5c32)C(=O)N(C)C4=O)C(OC(C)=O)C(OC(C)=O)C1OC(C)=O` (stereo in doubt; 5), for which the MIC in assay [5] and in assay [6] was greater than 15 µM each time.
Regarding `CN1C(=O)c2c(c3c4ccccc4n(C4OC(CO)C(O)C(O)C4O)c3c3[nH]c4ccccc4c23)C1=O` (stereo in doubt; 9) [listing 1 of 2 here], 62 µM corresponded to half-maximal inhibition in assay [4] (IC50).
For `CN1C(=O)c2c(c3c4ccccc4n(C4OC(CO)C(O)C(O)C4O)c3c3[nH]c4ccccc4c23)C1=O` (stereo in doubt; 8) [listing 1 of 2 here], the half-maximal inhibitory concentration (IC50) in assay [1] (b16) is 3.3 µM; in assay [4], greater than 100 µM. The molecule also registered an MIC in assay [2] of 12.4 µM (≈ 6.22 µg/mL).
Take `CN1C(=O)c2c(c3c4ccccc4n(C4OC(CO)C(O)C(O)C4O)c3c3[nH]c4ccccc4c23)C1=O` (stereo in doubt; 8) [listing 2 of 2 here]: the MIC in assay [5] was greater than 20 µM; in assay [6], 2 µM (≈ 1 µg/mL).
On the same counts, the results for `CN1C(=O)c2c(c3c4ccccc4n(C4OC(CO)C(O)C(O)C4O)c3c3[nH]c4ccccc4c23)C1=O` (stereo in doubt; 7) [listing 1 of 2 here] are greater than 20 µM and greater than 20 µM.
For the molecule `CO[C@H]1[C@H](O)[C@@H](O)[C@H](n2c3ccccc3c3c4c(c5c6ccccc6[nH]c5c32)C(=O)N(C)C4=O)O[C@@H]1CO`, the IC50 in assay [1] (Mus musculus, B16) is 1.06 µM; in assay [3], 0.7 µM; in assay [4] it was greater than 100 µM. For the same molecule, the MIC was 1.55 µM (≈ 0.799 µg/mL) in assay [2] (Bacillus cereus, read-out: MIC) and 0.6 µM (≈ 0.309 µg/mL) in assay [6].
For the molecule `CC1OC(n2c3ccccc3c3c4c(c5c6ccccc6[nH]c5c32)C(=O)N(C)C4=O)C(O)C(O)C1O` (stereo in doubt; 14) [listing 1 of 2 here], the IC50 is 3.75 µM in assay [1] (Mus musculus, B16); 6.2 µM in assay [3]; greater than 100 µM in assay [4]. Also, the MIC in assay [2] turned out to be 3.1 µM (≈ 1.51 µg/mL).
Turning to `CC(=O)OCC1OC(n2c3ccccc3c3c4c(c5c6ccccc6[nH]c5c32)C(=O)N(C)C4=O)C(OC(C)=O)C(OC(C)=O)C1OC(C)=O` (stereo in doubt; 4) [listing 1 of 2 here], the MIC in assay [5] and in assay [6] was greater than 15 µM in each case.
`CO[C@H]1[C@H](O)[C@@H](O)[C@H](n2c3c(Cl)cccc3c3c4c(c5c6cccc(Cl)c6[nH]c5c32)C(=O)NC4=O)O[C@@H]1CO` [REBECCAMYCIN]: the MIC in assay [2] (Bacillus cereus, read-out: MIC) was determined as 10.9 µM (≈ 6.22 µg/mL). Besides, the half-maximal inhibitory concentration (IC50) is 0.5 µM in assay [7] and greater than 100 µM in assay [4].
As to `CC(=O)OCC1OC(n2c3ccccc3c3c4c(c5c6ccccc6[nH]c5c32)C(=O)N(C)C4=O)C(OC(C)=O)C(OC(C)=O)C1OC(C)=O` (stereo in doubt; 3) [listing 1 of 2 here], the IC50 was 2.5 µM in assay [1] (b16) and greater than 100 µM in assay [4].
With `CC(=O)OCC1OC(n2c3ccccc3c3c4c(c5c6ccccc6[nH]c5c32)C(=O)N(C)C4=O)C(OC(C)=O)C(OC(C)=O)C1OC(C)=O` (stereo in doubt; 4) [listing 2 of 2 here], the IC50 is 78 µM in assay [1] (b16) and greater than 15 µM in assay [3]. Besides, in assay [2] (Bacillus cereus, read-out: MIC), the MIC is greater than 74 µM.
On to `CO[C@H]1[C@H](O)[C@@H](O)[C@H](n2c3ccccc3c3c4c(c5c6ccccc6[nH]c5c32)C(=O)NC4=O)O[C@@H]1CO`, for which the MIC is greater than 97 µM in assay [2] (Bacillus cereus, read-out: MIC); greater than 19 µM in assay [5]; 1.95 µM (≈ 0.978 µg/mL) in assay [6]. For the same molecule, the IC50 was 6.8 µM in assay [3] and greater than 100 µM in assay [4].
In the case of `CN1C(=O)c2c(c3c4ccccc4n(C4OC(CO)C(O)C(O)C4O)c3c3[nH]c4ccccc4c23)C1=O` (stereo in doubt; 10) [listing 1 of 2 here], the MIC was greater than 20 µM in assay [5] and 0.6 µM (≈ 0.301 µg/mL) in assay [6].
In the case of `CN1C(=O)c2c(c3c4ccccc4n(C4OC(CO)C(O)C(O)C4O)c3c3[nH]c4ccccc4c23)C1=O` (stereo in doubt; 9) [listing 2 of 2 here], the values for the MIC in assay [5] and in assay [6] were greater than 20 µM and 6 µM (≈ 3.01 µg/mL), respectively.
For `CN1C(=O)c2c(c3c4ccccc4n(C4OC(CO)C(O)C(O)C4O)c3c3[nH]c4ccccc4c23)C1=O` (stereo in doubt; 10) [listing 2 of 2 here], the IC50 is 5.4 µM in assay [1] (b16) and 99 µM in assay [4].
Consider `CC(=O)OCC1OC(n2c3ccccc3c3c4c(c5c6ccccc6[nH]c5c32)C(=O)N(C)C4=O)C(OC(C)=O)C(OC(C)=O)C1OC(C)=O` (stereo in doubt; 3) [listing 2 of 2 here], for which the MIC in assay [5] and in assay [6] was greater than 15 µM in each case.
For `CC1OC(n2c3ccccc3c3c4c(c5c6ccccc6[nH]c5c32)C(=O)N(C)C4=O)C(O)C(O)C1O` (stereo in doubt; 14) [listing 2 of 2 here], the MIC in assay [5] was greater than 20 µM; in assay [6], 2 µM (≈ 0.971 µg/mL).
In the case of `CC(=O)OCC1OC(n2c3ccccc3c3c4c(c5c6ccccc6[nH]c5c32)C(=O)N(C)C4=O)C(OC(C)=O)C(OC(C)=O)C1OC(C)=O` (stereo in doubt; 6) [listing 2 of 2 here], the results for the IC50 in assay [1] (b16) and in assay [4] were 75 µM and greater than 100 µM, respectively.
Take `CN1C(=O)c2c(c3c4ccccc4n(C4OC(CO)C(O)C(O)C4O)c3c3[nH]c4ccccc4c23)C1=O` (stereo in doubt; 7) [listing 2 of 2 here]: the IC50 in assay [1] (b16) is 0.52 µM; in assay [3], 6 µM; in assay [4], 59 µM. Moreover, in assay [2] (Bacillus cereus, read-out: MIC), the MIC was determined as 6.2 µM (≈ 3.11 µg/mL).
